Results published in PubChem BioAssay.
Activity calls are given as the source filed them.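 Rule for the calls, unless noted: active = visual image review flags a hit and inhibition of aggregation exceeds 20%; inconclusive = visual hit but inhibition at or below 20%; inactive = no hit on visual image review.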

Tests used:
[1] = inhibitors of TNFa-induced NFkB p65 translocation, primary screen, imaging, HUVEC, MLSMR starter and 10KST1 sets (AID 438;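 active = inhibition above 20% together with a positive visual image hit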;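 note: compound added about 3h40 before a 20 min TNFalpha stimulation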;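 for inhibition: signal is the nuclear over cytoplasmic p65 intensity ratio per well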); details: HUVEC TNFa-induced p65 nuclear translocation; cell count: measured here: nuclei count (cytotoxicity indicator), at 2.08 µM; inhibition: at 2 µM, stronger effect = higher value, 0% TNFa-plus-vehicle, 100% no-TNFa wells
[2] = inhibitors of mutant huntingtin aggregation, primary screen, imaging, exon1htt(103Q)mCFP cells, high-content imaging (AID 483); details: exon1htt(103Q)mCFP cell line, aggregate imaging, at 2 µM; inhibition of aggregation: stronger effect = higher value; nuclei count: measured here: cell count, toxicity;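 note: compound exposure lasted 3 days before fixation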;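 for nuclei count: percent of the per-plate median nuclei count of sample wells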
[3] = inhibitors of E-selectin induction by TNFa, primary screen, imaging, HUVEC, immunofluorescence, MLSMR starter and 10KST1 sets (AID 487;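 active = visually confirmed hit in the image check and inhibition above 20%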;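 for inhibition: signal is fraction of cell area covered by stained E-selectin grains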;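 for nuclei count: 100% = median nuclei count of all wells on the same plate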); details: HUVEC TNFalpha-induced E-selectin immunofluorescence imaging, at 2 µM; inhibition: stronger effect = higher value; nuclei count: measured here: cell number, toxicity
[4] = target: Voltage-gated potassium channel subunit beta-2 (Rattus norvegicus) (UniProt P62483); assay: KvBeta enzyme negative modulators, primary screen, biochemical, NADPH fluorescence (AID 622;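 active = fluorescence slope higher than the sample average by over 3 SD, cut at about -0.22 in these data, passing the limit was not always enough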;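 note: slope of raw intensity against log time taken from 70 to 1610 s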); details: recombinant KvBeta, 4-cyanobenzaldehyde reduction, at 10 µM, stronger effect = higher value
Chain of Voltage-gated potassium channel subunit beta-2 (Rattus norvegicus) (P62483 whole entry, looked up): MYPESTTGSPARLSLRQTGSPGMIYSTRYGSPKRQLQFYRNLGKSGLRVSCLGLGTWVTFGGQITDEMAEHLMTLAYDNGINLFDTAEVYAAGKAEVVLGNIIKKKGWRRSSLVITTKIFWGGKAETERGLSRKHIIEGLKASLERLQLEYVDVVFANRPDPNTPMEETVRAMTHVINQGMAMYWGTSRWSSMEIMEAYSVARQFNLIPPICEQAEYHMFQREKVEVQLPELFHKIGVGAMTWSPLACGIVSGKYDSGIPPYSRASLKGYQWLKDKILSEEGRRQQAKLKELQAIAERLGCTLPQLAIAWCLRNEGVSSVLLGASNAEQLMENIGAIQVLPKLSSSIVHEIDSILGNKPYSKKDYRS

[5] = target: Voltage-gated potassium channel subunit beta-2 (Rattus norvegicus) (UniProt P62483); assay: KvBeta positive modulators, primary screen, biochemical, NADPH fluorescence (AID 623;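 active = NADPH fluorescence slope more negative than the mean of all samples by about 3 SD, 99.7% confidence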;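 note: fluorescence intensity change per second fitted from 20 to 320 s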); details: Recombinant KvBeta, NADPH fluorescence decrease slope, 10 min; at 10 µM; stronger effect = lower value
[6] = target: Muscarinic acetylcholine receptor M4 (Homo sapiens) (UniProt P08173); assay: compounds altering M4/GIRK thallium flux, either direction, primary screen, M4 allosteric agonist project, cell-based, HEK293 M4/GIRK, BTC-AM (AID 625;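 active = fluorescence slope after compound addition differing from the mean of all tested samples at 99.7% confidence, mostly higher but some lower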;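 note: thallium influx through GIRK channels coupled to M4 in HEK293 cells with BTC-AM dye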); details: at 10 µM, actives lie on both sides
Chain of Muscarinic acetylcholine receptor M4 (Homo sapiens) (P08173 whole entry, looked up): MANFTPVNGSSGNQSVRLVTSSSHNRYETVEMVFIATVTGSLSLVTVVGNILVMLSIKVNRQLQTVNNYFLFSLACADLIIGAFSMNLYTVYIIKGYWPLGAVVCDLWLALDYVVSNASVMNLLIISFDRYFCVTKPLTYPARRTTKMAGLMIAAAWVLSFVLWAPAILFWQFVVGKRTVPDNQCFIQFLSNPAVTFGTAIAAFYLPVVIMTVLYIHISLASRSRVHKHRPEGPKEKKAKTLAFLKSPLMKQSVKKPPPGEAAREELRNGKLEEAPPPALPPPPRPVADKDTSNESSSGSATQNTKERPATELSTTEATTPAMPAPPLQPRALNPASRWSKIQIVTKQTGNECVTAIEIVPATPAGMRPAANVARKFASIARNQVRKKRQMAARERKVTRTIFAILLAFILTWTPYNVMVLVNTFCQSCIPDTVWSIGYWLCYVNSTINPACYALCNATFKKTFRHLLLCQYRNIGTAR
Procedure, shortened: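 Assay system: HEK293 cells with M4 receptor and GIRK channels / Controls: carbachol and DMSO controls / Schedule: 1 h dye loading, 2 min kinetic read / Technique: kinetic fluorescence with BTC-AM dye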

[7] = inhibitors of Sendai virus-induced IRF3 signaling, primary screen, TLR/RLR signaling modifier project, cell-based, Sendai virus stimulus, luciferase, 10K MLSCN set (AID 602276;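 active = inhibition at or above 50% at 10 µM; inactive = inhibition below 50%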;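 note: firefly luciferase from ISG56 promoter only with Renilla not read in this screen; 0% = Sendai virus plus DMSO and 100% = medium plus DMSO without virus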); details: HEK293 RL24 IRF3 luciferase reporter, at 10 µM, stronger effect = higher value
[8] = inhibitors of poly I:C-induced TLR3 signaling, primary screen, cell-based, poly I:C stimulus, luciferase, 10K MLSCN set (AID 602277;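 active = inhibition of the reporter signal at or above 50%; inactive = inhibition below 50%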); details: HEK293-TLR3 RL24 IRF3 luciferase reporter, at 10 µM, stronger effect = higher value
[9] = target: Alpha-2C adrenergic receptor (Homo sapiens) (UniProt P18825); assay: modulators of alpha2C/GIRK thallium flux, primary screen, cell-based, HEK293 alpha2C/GIRK1/2 (AID 624;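 active = fluorescence slope after compound addition differing from the mean of all screened samples at 99.7% confidence, in either direction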;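 note: slope of fluorescence ratio to pre-addition baseline per second over 15 to 24 s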); details: thallium flux BTC fluorescence, at 10 µM, actives lie on both sides
Chain of Alpha-2C adrenergic receptor (Homo sapiens) (P18825 whole entry, looked up): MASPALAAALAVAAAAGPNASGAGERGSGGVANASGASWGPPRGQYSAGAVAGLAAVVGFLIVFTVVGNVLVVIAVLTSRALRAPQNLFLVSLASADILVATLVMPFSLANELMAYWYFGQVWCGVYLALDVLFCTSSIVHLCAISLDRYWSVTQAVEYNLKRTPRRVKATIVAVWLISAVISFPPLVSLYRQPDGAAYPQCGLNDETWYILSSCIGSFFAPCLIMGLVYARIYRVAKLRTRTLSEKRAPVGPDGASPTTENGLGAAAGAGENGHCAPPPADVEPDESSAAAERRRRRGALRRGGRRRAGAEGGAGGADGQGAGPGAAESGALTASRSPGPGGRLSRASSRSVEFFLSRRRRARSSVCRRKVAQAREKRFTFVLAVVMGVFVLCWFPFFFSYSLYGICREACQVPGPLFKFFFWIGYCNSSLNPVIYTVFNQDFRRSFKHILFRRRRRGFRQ

[10] = inhibitors of larval lipid processing in zebrafish, primary screen, whole organism, PED6 fluorescence, gall bladder and intestine (AID 686;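 active = a full or partial loss of lipid-probe fluorescence in the fish gall bladder, intestine or both, judged by eye; inactive = no fluorescence loss, or compound toxic to the fish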;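 note: larvae 5 to 7 days old with five fish per well; signal comes from phospholipase A2 cleavage of quenched PED6 carried via bile; overnight exposure to compound and PED6 before scoring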); details: Zebrafish larvae PED6 lipid processing, fluorescence scoring; screened at 20 µM (by protocol)
Procedure, shortened: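 Doses: 20 µM single dose. Test system: live zebrafish larvae aged 5-7 days, whole organism. Quantity: five larvae per well. Measured by: By-eye fluorescence microscopy. Reagent: ingested quenched lipid PED6 at 100 nM. Read-out: visual per-well fluorescence inhibition score. Times: overnight exposure of larvae to compound plus PED6.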

Row | SMILES | cell count [1] | inhibition [1] | inhibition of aggregation [2] | nuclei count [2] [%] | inhibition [3] | nuclei count [3] [%] | fluorescence slope [4] | NADPH fluorescence slope [5] | fluorescence slope [6] | inhibition [7] | inhibition [8] | slope [9] | outcome [10]
1 | CCCC1C(C#N)=C(N)Oc2n[nH]c(C(C)(C)C)c21 (centres undefined) | 330 | -6.9% (inactive) | -30.2% (inactive) | 102 | 26.6% (inactive) | 115 | -0.571 (inactive) | -3.1e-05 (inactive) | 0.00609 (inactive) | 13.9% (inactive) | 21.8% (inactive) | – | –
2 | O=C(Nc1nc(-c2ccccc2)cs1)C1CCCO1 (centres undefined) | 440 | 9.4% (inactive) | -2.5% (inactive) | 102 | – | 156 | -0.409 (inactive) | -5.9e-05 (inactive) | – | -12.1% (inactive) | 98.1% (active) | 0.00563 (inactive) | inactive
3 | CCN(CC)S(=O)(=O)c1ccc2c(c1)c(=O)c(C(=O)NCCOC)cn2C | 203 | 6.9% (inactive) | 2.8% (inactive) | 100 | -24.6% (inactive) | 112 | -0.231 (inactive) | -3.4e-05 (inactive) | 0.00464 (inactive) | 19.3% (inactive) | 15.8% (inactive) | – | –
4 | CCCn1c(SCC(=O)N2CCCc3ccccc32)nnc1-c1ccccn1 | 471 | -0.8% (inactive) | -0.4% (inactive) | 100 | -20.1% (inactive) | 113 | -0.59 (inactive) | -6.6e-06 (inactive) | 0.00584 (inactive) | 20.3% (inactive) | 20% (inactive) | – | –
5 | COc1ccc(N2CCC(CNS(=O)(=O)c3cccc(C(F)(F)F)c3)C2)cc1 (centres undefined) | 385 | 5.3% (inactive) | 30.1% (active) | 92.1 | -33.3% (inactive) | 132 | -0.494 (inactive) | -0.000248 (inactive) | 0.00389 (inactive) | 7.7% (inactive) | 2.96% (inactive) | – | –
6 | Cc1cc2nc3c(nc2cc1C)C1(C(=O)O)CCC3(C)C1(C)C (centres undefined) | 376 | -12.3% (inactive) | -4.4% (inactive) | 95 | -109% (inactive) | 101 | -0.547 (inactive) | -0.000111 (inactive) | 0.00318 (inactive) | 13.5% (inactive) | 15.6% (inactive) | – | –
7 | Cc1c(C(=O)NCc2ccccn2)oc2ccccc12 | 328 | -4.1% (inactive) | -3.8% (inactive) | 86 | 44.5% (inactive) | 49.4 | -0.514 (inactive) | 8.6e-06 (inactive) | 0.00478 (inactive) | -29.5% (inactive) | -79.6% (inactive) | – | –
8 | Cc1cc(NCCN(C)C)n2nc(-c3cccs3)cc2n1 | 597 | 7.8% (inactive) | 6.4% (inactive) | 102 | -69% (inactive) | 114 | -0.335 (inactive) | -6.9e-05 (inactive) | 0.00655 (inactive) | -3.67% (inactive) | 1.86% (inactive) | – | –
9 | COc1cc(C(=O)N2CCN(C(=O)CC(C)C)CC2)cc(OC)c1OC | 550 | 3.6% (inactive) | 5% (inactive) | 105 | -73.6% (inactive) | 117 | -0.47 (inactive) | 7.6e-05 (inactive) | 0.00561 (inactive) | -10.1% (inactive) | -1.34% (inactive) | – | –
10 | Cc1ccc(Cn2nnc3c(=O)[nH]c(C4CCN(S(=O)(=O)c5ccc(F)cc5)CC4)nc32)cc1 | 436 | 9.4% (inactive) | 11.5% (inactive) | 107 | – | 153 | -0.584 (inactive) | 1.2e-05 (inactive) | 0.00687 (inactive) | 0.788% (inactive) | -11.3% (inactive) | – | –
11 | Cc1ccc(CNC(=O)c2coc(=O)c3ccccc23)o1 | 581 | 0.6% (inactive) | 4.6% (inactive) | 102 | 58.5% (inactive) | 55.6 | -0.445 (inactive) | -0.000402 (inactive) | 0.00482 (inactive) | – | 98.4% (active) | – | –
12 | c1ccc(-c2nnc(CN3CCC4(CC3)OCCO4)o2)cc1 | 407 | -6.8% (inactive) | 15.2% (inactive) | 70.5 | -27% (inactive) | 118 | -0.596 (inactive) | 1.6e-05 (inactive) | 0.0059 (inactive) | 8.62% (inactive) | 10.2% (inactive) | – | –
13 | CCCc1cc(=O)n2[nH]c(-c3ccc(Br)cc3)cc2n1 | 320 | 1.7% (inactive) | -4.6% (inactive) | 98.8 | -27.5% (inactive) | 119 | -0.473 (inactive) | -2.2e-05 (inactive) | 0.00575 (inactive) | -22.4% (inactive) | -15.4% (inactive) | – | –
14 | COc1ccccc1C(=O)N1CCNC(=O)C1CC(=O)Nc1ccc(Cl)cc1 (centres undefined) | 469 | 1.3% (inactive) | 9.7% (inactive) | 105 | -302% (inactive) | 123 | -0.565 (inactive) | -2.7e-05 (inactive) | 0.00504 (inactive) | 18.2% (inactive) | 28.3% (inactive) | – | –
15 | Cc1cc2cc(CNC(=O)c3ccc4c(c3)OCO4)ccc2[nH]1 | 442 | 2.9% (inactive) | 0.1% (inactive) | 106 | – | 150 | -0.503 (inactive) | -1.1e-05 (inactive) | – | -10.5% (inactive) | -25.2% (inactive) | 0.00502 (inactive) | –
16 | Cc1noc(C)c1CSc1nnc(-c2ccncc2)n1-c1cccc(Cl)c1C | 344 | -2.1% (inactive) | -9% (inactive) | 107 | 51.9% (inactive) | 74.2 | -0.482 (inactive) | 5.5e-05 (inactive) | 0.00492 (inactive) | 10.2% (inactive) | 34.9% (inactive) | – | –
17 | CCOc1ccccc1NC(=O)N1C2CCCC1CC(NC(=O)C1CC1)C2 (centres undefined) | 417 | -3.2% (inactive) | 6.6% (inactive) | 110 | -75.6% (inactive) | 97.6 | -0.515 (inactive) | 4.4e-06 (inactive) | 0.00474 (inactive) | 17.1% (inactive) | 23.8% (inactive) | – | –
18 | Cc1cc(S(=O)(=O)N2CCN(c3ncccn3)CC2)ccc1-n1cnnn1 | 402 | 7.9% (inactive) | -13.8% (inactive) | 101 | – | 149 | -0.393 (inactive) | -1e-05 (inactive) | – | -6.32% (inactive) | 0.356% (inactive) | 0.00528 (inactive) | inactive
19 | Cc1ccc2ncnc(NCCCN3CCOCC3)c2c1 | 339 | -0.6% (inactive) | 4.8% (inactive) | 101 | -25.5% (inactive) | 115 | -0.484 (inactive) | -0.000336 (inactive) | 0.00376 (inactive) | -18.7% (inactive) | -21.1% (inactive) | – | –
20 | CCOC(=O)c1ccc(NC(=O)CSc2ncccn2)cc1 | 366 | 10.7% (inactive) | -25% (inactive) | 101 | -62.8% (inactive) | 100 | -0.532 (inactive) | -0.000128 (inactive) | 0.0039 (inactive) | -20.7% (inactive) | -63.9% (inactive) | – | –
21 | COc1ccc(S(=O)(=O)N(C)c2ccc(C(=O)N3CCOCC3)cc2)cc1 | 321 | -2.9% (inactive) | -6.7% (inactive) | 105 | -106% (inactive) | 129 | -0.515 (inactive) | -0.000149 (inactive) | 0.00412 (inactive) | 14.9% (inactive) | 16.7% (inactive) | – | –
22 | COc1cccc(NC(=O)Cc2nnc(SCC(=O)c3ccccc3)n2C)c1 | 454 | 9.7% (inactive) | -12.5% (inactive) | 88.6 | -39.3% (inactive) | 91.8 | -0.5 (inactive) | 1.7e-05 (inactive) | 0.0063 (inactive) | 3.81% (inactive) | 10.1% (inactive) | – | –
23 | CC(=O)Nc1ccc(N2CCN(Cc3ccccc3F)CC2)cc1 | 452 | 19.4% (inactive) | 12.1% (inactive) | 102 | 34.5% (inactive) | 120 | -0.579 (inactive) | -3.8e-05 (inactive) | 0.0111 (inactive) | 8.54% (inactive) | 19% (inactive) | – | –
24 | COc1ccc(-n2c(COc3ccccc3)nnc2SCc2ccc(C#N)cc2)cc1 | 687 | -7.7% (inactive) | -21% (inactive) | 56.4 | -58.1% (inactive) | 95.8 | -0.543 (inactive) | -5.8e-05 (inactive) | 0.00479 (inactive) | 3.44% (inactive) | 19.5% (inactive) | – | –
25 | COc1cccc(Nc2nc(=O)[nH]nc2C)c1 | 372 | -0.7% (inactive) | -14.2% (inactive) | 106 | -23.9% (inactive) | 103 | -0.572 (inactive) | -4.1e-05 (inactive) | 0.00575 (inactive) | 16.9% (inactive) | 22.7% (inactive) | – | –
26 | O=C(Nc1ccc2c(c1)OCO2)c1nn(-c2ccccc2)c(=O)c2ccccc12 | 417 | 7.1% (inactive) | -7.3% (inactive) | 93.9 | – | 150 | -0.621 (inactive) | 2e-05 (inactive) | – | 13.5% (inactive) | 11.4% (inactive) | 0.00664 (inactive) | –
27 | CCCC1(C(=O)OCC)NC(c2ccc(N(C)C)cc2)C2C(=O)N(c3ccccc3)C(=O)C21 (centres undefined) | 468 | -0.5% (inactive) | 4.8% (inactive) | 92.4 | -15.1% (inactive) | 95 | -0.465 (inactive) | -6.2e-05 (inactive) | 0.0068 (inactive) | 8.02% (inactive) | 20.7% (inactive) | – | –
28 | CCOC(=O)N1CCN(C(=O)C2CC(=O)N(Cc3ccc(OC)cc3)C2)CC1 (centres undefined) | 607 | -14.6% (inactive) | -1.6% (inactive) | 112 | -28.6% (inactive) | 111 | -0.566 (inactive) | -1e-05 (inactive) | 0.0052 (inactive) | 13.3% (inactive) | 18.5% (inactive) | – | –
29 | COc1cccc(C(=O)Nc2ccc(NC(=O)C(C)(C)C)cn2)c1 | 444 | 9.8% (inactive) | -12.7% (inactive) | 120 | – | 135 | -0.571 (inactive) | -9.6e-06 (inactive) | 0.00623 (inactive) | 36% (inactive) | 21.1% (inactive) | – | –
